# Results: ChEMBL document CHEMBL3745654, “N-Alkylated arylsulfonamides of (aryloxy)ethyl piperidines: 5-HT(7) receptor selectivity versus multireceptor profile” (Bioorg Med Chem, 2016)
# What was measured:
# Rattus norvegicus = assay: Pro-cognitive effect in ip dosed Sprague-Dawley rat assessed as amelioration of PCP-induced memory deficit dosed 1 hr and 15 mins before familiarization phase by novel object recognition test; assay type: functional; details: for minimal effective dose: read-out: MED
# Method in brief: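 Male Sprague–Dawley rats (~250 g), 7–12 per group, PCP-induced deficit model. Compounds ip 1 h and 15 min before T1. Day 1: 5-min arena habituation. Day 2: two 3-min trials 1 h apart, with two identical objects, then one replaced by a novel object. Exploration and distance video-tracked; discrimination index computed; ANOVA with Newman–Keuls.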
# [1] = target: Histamine H1 receptor (Homo sapiens) (UniProt P35367); assay: Displacement of [3H]-pyrilamine from human recombinant histamine H1 receptor expressed in HEK293 cells at 1 uM after 60 mins by Scintillation counting method; assay type: cell-based
# [2] = Metabolic stability in mouse liver microsomes assessed as retention time of compound at 20 uM at pH 7.4 incubated for 15 mins by UPLC/MS analysis in presence of NADPH; assay type: ADME; details: pH 7.4, 0.25 h
# Method in brief: (§1)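 Compound (20 µM) incubated with mouse liver microsomes (0.2 mg/ml) in 100 mM potassium phosphate, pH 7.4, 37 °C. Reaction started with NADPH-regenerating system; blank without NADPH run in parallel. Sampling at 5, 15, 30 and 60 min (some to 120 min), in duplicate. Levallorphan internal standard; UPLC/MS quantitation. t1/2 from ln % remaining vs time.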
# D(2) dopamine receptor [3] = target: T1, D(2) dopamine receptor (Homo sapiens, UniProt P14416); assay: Displacement of [3H]-Raclopride from human dopamine D2L receptor expressed in HEK293 cells incubated for 1 hr; assay type: cell-based
# Method in brief: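 Membranes from HEK293 cells stably expressing human D2L receptor, with [3H]-raclopride (74.4 Ci/mmol). Buffer: Tris-HCl, EDTA, MgCl2, 120 mM NaCl, 5 mM KCl, 1.5 mM CaCl2, ascorbate. Incubation 1 h at 37 °C, then filtration. Non-specific binding defined with (+)butaclamol. Triplicates at 7–8 concentrations (10^-11 to 10^-4 M). Ki by Cheng–Prusoff.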
# Mus musculus = assay: Toxicity in Swiss albino mouse assessed as effect on spontaneous locomotor activity at 1.25 mg/kg, ip dosed 60 mins before test measured after 2 to 6 mins; assay type: organism-based; details: in vivo
# [4] = target: T2, Adrenergic receptor alpha-1 (Rattus norvegicus, UniProt P15823+P23944+P43140); assay: Displacement of [3H]-Prazosin form rat cerebral cortex alpha-1 adrenergic receptor after 60 mins by scintillation counting method; assay type: tissue-based
# T2 sequence (P15823 whole entry): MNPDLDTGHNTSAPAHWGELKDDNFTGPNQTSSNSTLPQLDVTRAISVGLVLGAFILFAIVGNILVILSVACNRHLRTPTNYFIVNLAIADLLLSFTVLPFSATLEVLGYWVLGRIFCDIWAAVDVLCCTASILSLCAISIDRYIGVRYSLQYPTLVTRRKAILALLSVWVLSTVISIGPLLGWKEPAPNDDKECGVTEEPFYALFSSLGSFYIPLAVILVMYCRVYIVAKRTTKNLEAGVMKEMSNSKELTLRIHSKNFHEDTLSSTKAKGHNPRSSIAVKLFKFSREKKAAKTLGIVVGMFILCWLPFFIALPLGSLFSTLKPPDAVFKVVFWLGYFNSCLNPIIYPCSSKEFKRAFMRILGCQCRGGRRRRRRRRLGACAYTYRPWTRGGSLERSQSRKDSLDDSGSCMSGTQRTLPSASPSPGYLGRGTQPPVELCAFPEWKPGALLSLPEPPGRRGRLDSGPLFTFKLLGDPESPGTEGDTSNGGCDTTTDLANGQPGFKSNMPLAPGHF
# T2 sequence (P23944 whole entry): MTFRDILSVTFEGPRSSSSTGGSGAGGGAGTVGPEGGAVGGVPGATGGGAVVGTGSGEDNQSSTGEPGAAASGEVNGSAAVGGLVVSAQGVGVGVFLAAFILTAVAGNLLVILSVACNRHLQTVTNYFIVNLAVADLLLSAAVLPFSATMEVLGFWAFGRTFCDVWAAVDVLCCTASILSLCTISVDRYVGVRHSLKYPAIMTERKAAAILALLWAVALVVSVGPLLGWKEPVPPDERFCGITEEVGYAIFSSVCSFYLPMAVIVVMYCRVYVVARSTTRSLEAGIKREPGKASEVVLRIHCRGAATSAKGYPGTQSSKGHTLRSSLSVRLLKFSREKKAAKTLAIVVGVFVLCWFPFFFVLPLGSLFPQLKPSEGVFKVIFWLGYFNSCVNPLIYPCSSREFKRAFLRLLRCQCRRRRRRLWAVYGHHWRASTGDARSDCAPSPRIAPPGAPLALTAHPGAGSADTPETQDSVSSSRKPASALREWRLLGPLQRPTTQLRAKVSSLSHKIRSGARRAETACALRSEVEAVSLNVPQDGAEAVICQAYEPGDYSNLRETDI
# T2 sequence (P43140 whole entry): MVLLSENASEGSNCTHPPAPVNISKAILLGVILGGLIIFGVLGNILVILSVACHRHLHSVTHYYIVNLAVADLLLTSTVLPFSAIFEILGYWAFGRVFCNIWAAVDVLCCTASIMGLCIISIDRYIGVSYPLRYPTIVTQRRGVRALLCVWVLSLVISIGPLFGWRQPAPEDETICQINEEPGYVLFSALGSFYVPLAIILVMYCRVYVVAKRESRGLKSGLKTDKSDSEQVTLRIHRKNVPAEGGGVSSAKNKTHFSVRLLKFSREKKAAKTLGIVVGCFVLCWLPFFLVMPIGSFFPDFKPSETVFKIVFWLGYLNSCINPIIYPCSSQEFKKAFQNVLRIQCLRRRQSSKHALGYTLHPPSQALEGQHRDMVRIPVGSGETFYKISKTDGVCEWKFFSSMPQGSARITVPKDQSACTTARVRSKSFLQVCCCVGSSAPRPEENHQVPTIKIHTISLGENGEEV
# Method in brief: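 Rat cerebral cortex membranes incubated with [3H]-prazosin (22 Ci/mmol; 0.6 nM). Compound tested at seven or eight concentrations (1 nM upward). Ki calculated by Cheng–Prusoff.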
# [5] = Intrinsic clearance in mouse liver microsomes at 20 uM at pH 7.4 incubated for 15 mins by UPLC/MS analysis in presence of NADPH; assay type: ADME; details: read-out: CLH
# [6] = Drug metabolism in mouse liver microsomes assessed as retention time of N-dealkylated metabolite at 20 uM at pH 7.4 incubated for 15 mins by UPLC/MS analysis in presence of NADPH; assay type: ADME; details: pH 7.4, 0.25 h; method in brief: as §1
# [7] = target: D(3) dopamine receptor (Homo sapiens) (UniProt P35462); assay: […] human dopamine D3 receptor expressed in CHO cells assessed as inhibition of dopamine-induced cAMP level at 1 uM after 30 mins by HTRF method; assay type: cell-based
# D(2) dopamine receptor [8] = target: T1, D(2) dopamine receptor; assay: Antagonist activity at human dopamine D2L receptor expressed in HEK293 cells assessed as inhibition of dopamine-induced cAMP level at 1 uM; assay type: functional, cell-based
# Method in brief: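 Cellular functional cAMP antagonist assay in HEK293 cells, run externally. Inhibition of control agonist response (dopamine 30 nM) measured with compound at 10^-6 M.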
# Chain of Histamine H1 receptor (Homo sapiens) (P35367 whole entry): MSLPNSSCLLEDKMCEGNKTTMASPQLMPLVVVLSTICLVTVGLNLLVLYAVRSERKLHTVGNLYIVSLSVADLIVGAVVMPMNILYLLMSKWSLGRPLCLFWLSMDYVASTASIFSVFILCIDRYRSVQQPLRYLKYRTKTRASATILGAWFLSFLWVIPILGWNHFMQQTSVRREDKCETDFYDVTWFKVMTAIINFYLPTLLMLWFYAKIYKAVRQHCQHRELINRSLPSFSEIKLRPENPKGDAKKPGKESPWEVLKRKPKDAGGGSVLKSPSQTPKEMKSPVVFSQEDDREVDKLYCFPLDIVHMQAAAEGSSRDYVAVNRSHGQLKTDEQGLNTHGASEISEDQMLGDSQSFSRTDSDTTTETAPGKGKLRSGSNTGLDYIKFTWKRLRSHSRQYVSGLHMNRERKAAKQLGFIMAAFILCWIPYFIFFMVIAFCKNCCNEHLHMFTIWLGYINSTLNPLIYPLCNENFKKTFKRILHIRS
# T1 sequence (P14416 whole entry): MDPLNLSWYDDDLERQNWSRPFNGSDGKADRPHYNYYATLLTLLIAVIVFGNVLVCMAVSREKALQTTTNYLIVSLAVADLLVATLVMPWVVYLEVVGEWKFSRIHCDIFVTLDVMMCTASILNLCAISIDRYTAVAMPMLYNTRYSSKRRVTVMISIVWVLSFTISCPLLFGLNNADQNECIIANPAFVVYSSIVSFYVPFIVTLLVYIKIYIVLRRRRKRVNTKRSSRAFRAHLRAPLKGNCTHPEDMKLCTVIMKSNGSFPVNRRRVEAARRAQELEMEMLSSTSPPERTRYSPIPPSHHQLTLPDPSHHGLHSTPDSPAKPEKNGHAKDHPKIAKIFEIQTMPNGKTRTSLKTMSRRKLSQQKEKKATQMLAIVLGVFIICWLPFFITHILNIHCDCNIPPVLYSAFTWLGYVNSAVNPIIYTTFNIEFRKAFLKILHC
# Chain of D(3) dopamine receptor (Homo sapiens) (P35462 whole entry): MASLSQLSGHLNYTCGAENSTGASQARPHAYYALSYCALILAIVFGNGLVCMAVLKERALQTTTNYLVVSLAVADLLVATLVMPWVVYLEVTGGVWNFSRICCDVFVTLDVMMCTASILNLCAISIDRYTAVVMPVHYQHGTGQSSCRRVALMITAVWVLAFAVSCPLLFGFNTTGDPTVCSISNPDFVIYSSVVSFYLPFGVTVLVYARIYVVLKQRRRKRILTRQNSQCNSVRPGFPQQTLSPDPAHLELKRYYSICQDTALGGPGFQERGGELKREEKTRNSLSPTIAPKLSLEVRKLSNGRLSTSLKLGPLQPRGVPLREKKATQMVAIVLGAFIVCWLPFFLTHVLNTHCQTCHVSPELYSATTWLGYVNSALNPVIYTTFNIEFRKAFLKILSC
Structure (SMILES),Activity (Rattus norvegicus),minimal effective dose (Rattus norvegicus) [mg/kg],inhibition [1] [%],Retention_time [2] [min],Ki (D(2) dopamine receptor [3]) [nM],Activity (Mus musculus),Ki [4] [nM],microsomal CLint at 20 µM [5] [µL/min/mg],Retention_time [6] [min],inhibition [7] [%],inhibition (D(2) dopamine receptor [8]) [%]
Cn1cc(S(=O)(=O)N(CC2CC2)C2CCN(CCOc3ccccc3C(C)(C)C)CC2)cn1,Dose-dependent effect,1,< 64,5.74,230,Non-toxic,> 300,77.9,,,
CN(C1CCN(CCOc2ccccc2-c2ccccc2)CC1)S(=O)(=O)c1cnn(C)c1,,,< 64,4.88,35,,> 300,167,4.64,> 91,93
CN(C1CCN(CCOc2ccccc2C(C)(C)C)CC1)S(=O)(=O)c1cnn(C)c1,,,< 64,5.22,280,,> 300,190,,,
Cn1cc(S(=O)(=O)N(CC2CC2)C2CCN(CCOc3ccccc3-c3ccccc3)CC2)cn1,Dose-dependent effect,1,< 64,5.46,16,Non-toxic,> 300,55.9,4.59,> 91,94
